In ChEMBL document CHEMBL2407039 (Eur J Med Chem, 2013):
pIC50: −log10 of the molar value. Values after ≈ are worked out from the molar mass of the structure shown. Active and inactive are the calls of the source. The rule behind the calls is not given here.

Assays:
DNA [1] = experiment: Binding affinity to calf thymus DNA assessed as intercalation at 20 uM after 2 hrs by circular dichroism spectrophotometry; assay type: nucleic-acid assay; settings: Bos taurus
Method in brief: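 Calf thymus DNA (100 µM) was incubated with compound (20 µM) in Tris-HCl buffer for 2 h at 25 °C. CD spectra were then analysed over 230–300 nm.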

[2] = target: T1, Fibroblast growth factor receptor 1 (Homo sapiens, UniProt P11362); experiment: Inhibition of FGFR1 (unknown origin) using poly (Glu, Tyr)4:1 as substrate by ELISA
Target sequence in this assay (P11362 whole entry): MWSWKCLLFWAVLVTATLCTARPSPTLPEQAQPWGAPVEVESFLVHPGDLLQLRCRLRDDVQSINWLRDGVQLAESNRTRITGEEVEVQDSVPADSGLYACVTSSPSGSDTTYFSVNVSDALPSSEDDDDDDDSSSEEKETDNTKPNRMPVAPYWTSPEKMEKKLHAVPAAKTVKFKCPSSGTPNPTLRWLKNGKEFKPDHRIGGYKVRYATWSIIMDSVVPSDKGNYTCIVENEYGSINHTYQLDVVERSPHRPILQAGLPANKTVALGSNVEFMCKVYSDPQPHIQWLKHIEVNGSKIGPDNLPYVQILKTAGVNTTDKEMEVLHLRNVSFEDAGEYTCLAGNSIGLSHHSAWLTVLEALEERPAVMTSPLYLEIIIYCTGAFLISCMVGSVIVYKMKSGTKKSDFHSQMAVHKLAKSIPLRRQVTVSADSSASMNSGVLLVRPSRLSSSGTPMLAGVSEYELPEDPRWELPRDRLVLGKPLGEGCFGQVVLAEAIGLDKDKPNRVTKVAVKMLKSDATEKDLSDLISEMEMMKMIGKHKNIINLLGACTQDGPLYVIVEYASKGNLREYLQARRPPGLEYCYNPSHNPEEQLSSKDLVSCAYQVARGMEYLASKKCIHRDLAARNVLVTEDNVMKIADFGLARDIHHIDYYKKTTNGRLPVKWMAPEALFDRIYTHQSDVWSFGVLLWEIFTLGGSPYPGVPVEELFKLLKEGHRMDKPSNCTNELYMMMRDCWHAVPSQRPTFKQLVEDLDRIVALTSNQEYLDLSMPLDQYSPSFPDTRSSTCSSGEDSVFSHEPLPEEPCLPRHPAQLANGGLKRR

[3] = Cytotoxicity against human GES-1 cells after 72 hrs by sulforhodamine B assay; assay type: cell-based; settings: GES1, 72 h
Method in brief: (§1)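 Cells seeded and cultured overnight, then treated with increasing compound concentrations for 72 h. Fixed with 10% TCA, stained with sulforhodamine B, dye dissolved in 10 mM Tris-HCl, read at 515 nm. Inhibition taken relative to untreated control. IC50 by the Logit method; triplicate experiments.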

[4] = target: Vascular endothelial growth factor receptor 2 (Homo sapiens, UniProt P35968); experiment: Inhibition of KDR (unknown origin) using poly (Glu, Tyr)4:1 as substrate by ELISA
A549 = experiment: Cytotoxicity against human A549 cells after 72 hrs by sulforhodamine B assay; assay type: functional, cell-based; settings: A549, 72 h; method in brief: as §1
[5] = Cytotoxicity against human LO2 cells after 72 hrs by sulforhodamine B assay; assay type: cell-based; settings: L02, 72 h; method in brief: as §1
[6] = target: DNA topoisomerase 2-alpha (Homo sapiens) (UniProt P11388); experiment: Inhibition of human topoisomerase 2 alpha-mediated decatenation of kinetoplast DNA at 100 uM after 30 mins by agarose gel electrophoresis in presence of ATP relative to control
Chain of DNA topoisomerase 2-alpha (Homo sapiens) (P11388 whole entry): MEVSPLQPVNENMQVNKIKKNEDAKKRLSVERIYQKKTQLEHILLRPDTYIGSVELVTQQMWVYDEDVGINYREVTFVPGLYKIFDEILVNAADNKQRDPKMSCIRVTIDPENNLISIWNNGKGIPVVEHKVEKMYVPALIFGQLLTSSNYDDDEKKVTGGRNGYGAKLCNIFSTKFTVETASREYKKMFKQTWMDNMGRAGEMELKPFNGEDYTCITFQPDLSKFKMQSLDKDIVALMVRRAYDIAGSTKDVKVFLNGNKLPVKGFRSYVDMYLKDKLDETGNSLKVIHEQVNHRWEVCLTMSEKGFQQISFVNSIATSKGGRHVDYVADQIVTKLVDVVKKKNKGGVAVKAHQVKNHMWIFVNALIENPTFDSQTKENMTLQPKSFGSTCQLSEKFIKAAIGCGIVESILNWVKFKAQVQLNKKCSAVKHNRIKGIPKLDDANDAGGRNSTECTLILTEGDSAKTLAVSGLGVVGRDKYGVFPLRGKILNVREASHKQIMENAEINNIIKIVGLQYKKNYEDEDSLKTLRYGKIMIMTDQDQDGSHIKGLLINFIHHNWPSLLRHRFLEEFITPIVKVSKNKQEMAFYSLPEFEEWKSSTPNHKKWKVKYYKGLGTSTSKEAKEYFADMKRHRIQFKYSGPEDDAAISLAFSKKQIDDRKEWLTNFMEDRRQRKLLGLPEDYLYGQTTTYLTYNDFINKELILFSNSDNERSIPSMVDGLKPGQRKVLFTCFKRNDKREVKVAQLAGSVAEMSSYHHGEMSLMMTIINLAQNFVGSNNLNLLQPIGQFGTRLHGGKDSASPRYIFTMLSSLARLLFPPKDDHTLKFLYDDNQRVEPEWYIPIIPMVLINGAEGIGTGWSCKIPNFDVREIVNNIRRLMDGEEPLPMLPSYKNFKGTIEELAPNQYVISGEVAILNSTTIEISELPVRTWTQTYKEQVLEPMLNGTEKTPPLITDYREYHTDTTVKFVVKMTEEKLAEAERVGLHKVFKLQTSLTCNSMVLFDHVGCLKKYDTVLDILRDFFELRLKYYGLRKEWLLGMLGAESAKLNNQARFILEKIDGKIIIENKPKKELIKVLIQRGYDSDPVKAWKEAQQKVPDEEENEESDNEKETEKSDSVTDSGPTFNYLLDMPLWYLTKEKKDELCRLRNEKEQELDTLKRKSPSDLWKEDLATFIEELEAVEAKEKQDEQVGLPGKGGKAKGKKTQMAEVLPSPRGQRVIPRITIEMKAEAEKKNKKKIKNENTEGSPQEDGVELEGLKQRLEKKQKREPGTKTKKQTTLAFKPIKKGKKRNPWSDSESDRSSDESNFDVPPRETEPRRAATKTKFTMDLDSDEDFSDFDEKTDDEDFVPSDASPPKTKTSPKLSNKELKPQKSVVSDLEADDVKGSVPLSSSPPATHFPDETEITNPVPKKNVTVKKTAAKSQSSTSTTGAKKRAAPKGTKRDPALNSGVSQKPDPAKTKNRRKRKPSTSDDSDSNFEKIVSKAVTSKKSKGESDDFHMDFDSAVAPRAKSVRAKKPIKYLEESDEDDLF
Method in brief: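 ATP-dependent decatenation of 0.1 µg kinetoplast DNA by 1 unit of human topo IIα. Incubated 30 min at 37 °C in 50 mM Tris-HCl pH 8.0, 150 mM NaCl, 10 mM MgCl2, 2 mM ATP, 0.5 mM DTT. Gel images quantified by densitometry.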

[7] = target: Platelet-derived growth factor receptor alpha (Homo sapiens, UniProt P16234); experiment: Inhibition of PDGFRalpha (unknown origin) using poly (Glu, Tyr)4:1 as substrate by ELISA
Chain of Platelet-derived growth factor receptor alpha (P16234 whole entry): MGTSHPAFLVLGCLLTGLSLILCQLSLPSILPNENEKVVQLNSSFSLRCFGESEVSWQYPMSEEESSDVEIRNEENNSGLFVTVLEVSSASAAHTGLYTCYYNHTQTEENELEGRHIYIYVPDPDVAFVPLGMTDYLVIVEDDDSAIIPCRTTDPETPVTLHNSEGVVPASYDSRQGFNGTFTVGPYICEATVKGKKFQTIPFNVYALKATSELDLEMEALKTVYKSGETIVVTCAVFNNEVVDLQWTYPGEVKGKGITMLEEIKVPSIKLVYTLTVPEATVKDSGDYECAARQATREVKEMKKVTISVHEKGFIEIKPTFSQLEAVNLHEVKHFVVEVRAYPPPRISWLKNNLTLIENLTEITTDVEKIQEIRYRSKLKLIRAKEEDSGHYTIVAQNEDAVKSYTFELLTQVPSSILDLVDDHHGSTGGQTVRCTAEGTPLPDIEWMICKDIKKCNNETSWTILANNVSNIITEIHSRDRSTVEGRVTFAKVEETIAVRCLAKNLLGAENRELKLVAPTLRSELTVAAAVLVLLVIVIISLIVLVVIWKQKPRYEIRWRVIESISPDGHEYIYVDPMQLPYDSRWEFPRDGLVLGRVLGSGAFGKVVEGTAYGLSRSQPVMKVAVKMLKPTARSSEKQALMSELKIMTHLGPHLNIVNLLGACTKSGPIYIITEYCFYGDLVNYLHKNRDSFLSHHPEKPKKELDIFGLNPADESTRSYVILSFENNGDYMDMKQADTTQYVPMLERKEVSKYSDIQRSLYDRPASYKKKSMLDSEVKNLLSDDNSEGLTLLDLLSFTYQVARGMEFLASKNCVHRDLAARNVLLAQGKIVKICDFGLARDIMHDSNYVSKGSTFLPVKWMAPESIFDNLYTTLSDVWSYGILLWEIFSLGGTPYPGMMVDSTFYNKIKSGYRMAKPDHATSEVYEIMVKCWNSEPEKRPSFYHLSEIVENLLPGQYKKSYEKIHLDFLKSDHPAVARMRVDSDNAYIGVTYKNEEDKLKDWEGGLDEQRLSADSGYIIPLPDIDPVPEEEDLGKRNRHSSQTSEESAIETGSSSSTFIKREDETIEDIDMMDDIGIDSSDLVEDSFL
Method in brief: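 ELISA on wells precoated with 2.5 µg/well poly(Glu,Tyr) 4:1. Reaction buffer was 50 mM HEPES pH 7.4, 20 mM MgCl2, 0.1 mM Na3VO4, 1 mM DTT, with 10 µM ATP; the reaction was started by adding kinase and run 1 h at 37 °C. Phosphotyrosine detected with PY99 and HRP anti-mouse IgG, o-phenylenediamine development, read at 490 nm.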

[8] = Solubility of the compound in PBS buffer at PH 7.4 after 24 hrs by UV-Visible spectrophotometry; assay type: physicochemical
[9] = target: Platelet-derived growth factor receptor beta (Homo sapiens, UniProt P09619); experiment: Inhibition of PDGFRbeta (unknown origin) using poly (Glu, Tyr)4:1 as substrate by ELISA
MDA-MB-231 = experiment: Cytotoxicity against human MDA-MB-231 cells after 72 hrs by sulforhodamine B assay; assay type: functional, cell-based; settings: MDA-MB-231, 72 h; method in brief: as §1
HL-60 = experiment: Cytotoxicity against human HL60 cells after 72 hrs by MTT assay; assay type: functional, cell-based; settings: HL-60, 72 h
Method in brief: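 HL60 cells were treated with increasing compound concentrations for 72 h. MTT was then added for 4 h. Cells were lysed overnight at 37 °C in 10% SDS–5% isobutanol–12 mM HCl and read at 570 nm. Inhibition taken relative to control. IC50 by the Logit method; triplicate experiments.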

DNA [10] = experiment: Binding affinity to calf thymus DNA assessed as intercalation after 1 hr by fluorescence spectrophotometric analysis; assay type: nucleic-acid assay; settings: Bos taurus
Method in brief: (§2)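 Fluorescence spectra were recorded at 25 °C. Compound was present at 10 µM with calf thymus DNA at 0–80 µM, in 20 mM Tris-HCl (pH 7.5) containing 1% DMSO.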

DNA [11] = experiment: Binding affinity to calf thymus DNA assessed as intercalation at 10 uM after 1 hr by fluorescence spectrophotometry; assay type: nucleic-acid assay; settings: Bos taurus; method in brief: as §2
[12] = Antimigratory activity against human HMEC1 cells at 10 uM after 6 hrs by transwell Boyden chamber assay relative to control; assay type: functional; settings: HMEC-1, 6 h
Method in brief: (§3)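 HMEC-1 suspension (5 × 10⁵ cells/mL) with compound or control was placed in the upper compartment of a transwell Boyden chamber. The lower compartment held MCDB131 with 20% FBS plus the same compound concentration. After 6 h at 37 °C, migrated cells were quantified by absorbance. Inhibition = [1 − (A compound − A blank)/(A control − A blank)] × 100%; mean ± SD, n = 3.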

[13] = Antiangiogenic activity in human HMEC1 cells assessed as inhibition of serum-stimulated tube formation at 5 uM after 8 hrs by matrigel assay relative to control; assay type: functional; settings: HMEC-1, 8 h
Method in brief: (§4)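 Matrigel was set in 96-well plates (37 °C, 1 h) and seeded with HMEC-1 at 1 × 10⁵ cells/mL. Cells were cultured 8 h at 37 °C in MCDB131 with 20% FBS containing compound or control. Tubes were counted in five random fields by phase-contrast microscopy. Inhibition = [1 − tubes compound/tubes control] × 100%; mean ± SD, n = 3.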

HMEC-1 [14] = experiment: Antiangiogenic activity in human HMEC1 cells assessed as growth inhibition at <= 10 uM after 72 hrs by SRB assay; assay type: functional, cell-based
Method in brief: (§5)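 HMEC-1 cells seeded and cultured overnight, then exposed to graded compound concentrations for 72 h. Cells were fixed with 10% trichloroacetic acid and stained with sulforhodamine B. Dye was dissolved in 10 mM Tris-HCl and read at 515 nm. Inhibition = (1 − A515 treated/A515 control) × 100%.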

HMEC-1 [15] = experiment: Antiangiogenic activity in human HMEC1 cells assessed as growth inhibition after 72 hrs by SRB assay; assay type: functional, cell-based; method in brief: as §5
[16] = target: T1, Fibroblast growth factor receptor 1; experiment: Inhibition of FGFR1 in human HMEC1 cells assessed as reduction of bFGF-induced FGFR1 phosphorylation at Tyr 653/654 at 1.25 to 2.5 uM incubated for 10 hrs prior to bFGF challenge measured after 10 mins by Western blotting analysis; assay type: cell-based
Method in brief: (§6)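 HMEC-1 cells were plated at 3 × 10⁵ cells/well and serum-starved 24 h. Cells were exposed to compound (10 h per the results text; methods state 12 h), then stimulated with 50 ng/mL bFGF for 10 min at 37 °C. Whole-cell lysates were run on 10% SDS-PAGE and blotted with antibodies to phospho-FGFR1, phospho-Erk and phospho-AKT, with GAPDH as loading control.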
Target sequence in this assay (P11362 22-822 limits assumed): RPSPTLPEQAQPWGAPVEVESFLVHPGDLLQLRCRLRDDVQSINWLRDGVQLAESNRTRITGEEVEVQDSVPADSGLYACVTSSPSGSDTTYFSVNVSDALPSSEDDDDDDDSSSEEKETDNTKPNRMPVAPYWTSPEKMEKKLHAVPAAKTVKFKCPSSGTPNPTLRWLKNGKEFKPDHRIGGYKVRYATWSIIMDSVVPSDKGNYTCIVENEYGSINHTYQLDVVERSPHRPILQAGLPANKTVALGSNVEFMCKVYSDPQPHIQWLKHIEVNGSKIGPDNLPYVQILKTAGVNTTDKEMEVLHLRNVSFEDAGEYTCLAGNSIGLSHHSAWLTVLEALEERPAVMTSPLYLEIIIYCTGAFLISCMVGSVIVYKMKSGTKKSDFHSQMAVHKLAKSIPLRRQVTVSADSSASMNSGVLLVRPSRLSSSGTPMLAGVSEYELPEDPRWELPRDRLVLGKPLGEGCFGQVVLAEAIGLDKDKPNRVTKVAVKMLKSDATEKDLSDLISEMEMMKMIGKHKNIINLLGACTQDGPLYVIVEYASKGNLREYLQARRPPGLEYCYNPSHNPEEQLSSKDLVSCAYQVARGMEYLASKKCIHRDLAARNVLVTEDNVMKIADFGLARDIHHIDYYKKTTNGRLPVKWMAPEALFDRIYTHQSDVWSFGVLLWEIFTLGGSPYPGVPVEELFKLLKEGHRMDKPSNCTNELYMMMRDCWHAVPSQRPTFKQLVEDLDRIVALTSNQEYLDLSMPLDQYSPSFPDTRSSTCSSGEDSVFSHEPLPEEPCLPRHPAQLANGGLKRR

[17] = target: T1, Fibroblast growth factor receptor 1; experiment: Inhibition of FGFR1 in human HMEC1 cells assessed as reduction of bFGF-induced AKT phosphorylation at Ser 473 at 1.25 to 5 uM incubated for 10 hrs prior to bFGF challenge measured after 10 mins by Western blotting analysis; assay type: cell-based; method in brief: as §6
Target sequence in this assay (P11362 22-822 limits assumed): as above

[18] = Antiangiogenic activity in human HMEC1 cells assessed as growth inhibition at 20 uM after 72 hrs by SRB assay; assay type: functional; settings: HMEC-1, 72 h, read-out: GI; method in brief: as §5
HMEC-1 [19] = experiment: Antiangiogenic activity in human HMEC1 cells assessed as inhibition of serum-stimulated tube formation after 8 hrs by matrigel assay; assay type: functional, cell-based; method in brief: as §4
[20] = target: T1, Fibroblast growth factor receptor 1; experiment: Inhibition of FGFR1 in human HMEC1 cells assessed as inhibition of bFGF-induced FGFR1 phosphorylation at Tyr 653/654 incubated for 10 hrs prior to bFGF challenge measured after 10 mins by Western blotting analysis; assay type: cell-based; method in brief: as §6
Target sequence in this assay (P11362 22-822 limits assumed): as above

HMEC-1 [21] = experiment: Antimigratory activity against human HMEC1 cells after 6 hrs by transwell Boyden chamber assay; assay type: functional, cell-based; method in brief: as §3
[22] = Antiangiogenic activity in human HMEC1 cells assessed as inhibition of serum-stimulated tube formation at 10 uM after 8 hrs by matrigel assay relative to control; assay type: functional; settings: HMEC-1, 8 h; method in brief: as §4
[23] = target: T1, Fibroblast growth factor receptor 1; experiment: Inhibition of FGFR1 in human HMEC1 cells assessed as reduction of bFGF-induced Erk1/2 phosphorylation at Thr 202/204 at 1.25 to 2.5 uM incubated for 10 hrs prior to bFGF challenge measured after 10 mins by Western blotting analysis; assay type: cell-based; method in brief: as §6
Target sequence in this assay (P11362 22-822 limits assumed): as above

[24] = Antimigratory activity against human HMEC1 cells at 5 uM after 6 hrs by transwell Boyden chamber assay relative to control; assay type: functional; settings: HMEC-1, 6 h; method in brief: as §3
[25] = Antiangiogenic activity in human HMEC1 cells assessed as growth inhibition at 40 uM after 72 hrs by SRB assay; assay type: functional; settings: HMEC-1, 72 h, read-out: GI; method in brief: as §5

## CCN1C(=O)c2cccc3c(NCCNCCN(C)C)ccc(c23)C1=O
DNA [1]
  Activity: inactive
[2]
  pIC50: < 4.00
[3]
  pIC50: < 4.30
[4]
  pIC50: < 4.00
A549
  pIC50: 4.50
[5]
  pIC50: < 4.30
[6]
  inhibition: 86.7%
[7]
  pIC50: < 4.00
[8]
  solubility at 24 h: 46700 µM (≈ 16600 µg/mL)
[9]
  pIC50: < 4.00
MDA-MB-231
  pIC50: 4.61
HL-60
  pIC50: 4.77

## CCCCN1C(=O)c2cccc3c(NCCNCCN(C)C)ccc(c23)C1=O
DNA [1]
  Activity: inactive
[2]
  pIC50: < 4.00
[3]
  pIC50: < 4.30
[4]
  pIC50: < 4.00
A549
  pIC50: 4.67
[5]
  pIC50: < 4.30
[6]
  inhibition: 90.2%
[7]
  pIC50: < 4.00
[8]
  solubility at 24 h: 15400 µM (≈ 5890 µg/mL)
[9]
  pIC50: < 4.00
MDA-MB-231
  pIC50: 4.98
HL-60
  pIC50: 5.24

## CN(C)CCN1C(=O)c2cccc3cc(N)cc(c23)C1=O [AMONAFIDE]
DNA [10]
  Kb: 2.1 ×10⁵ /M
[3]
  pIC50: 4.67
A549
  pIC50: 5.49
[5]
  pIC50: 4.86
[6]
  inhibition: 97.5%
MDA-MB-231
  pIC50: 5.36
HL-60
  pIC50: 6.05
DNA [11]
  Activity: inactive

## CCCCCCCCN1C(=O)c2cccc3c(NCCNCCN(C)C)ccc(c23)C1=O
DNA [1]
  Activity: inactive
[2]
  pIC50: 4.74
[12]
  inhibition at 10 µM: 70%
[3]
  pIC50: < 4.30
[13]
  inhibition at 5 µM: 30%
HMEC-1 [14]
  growth inhibition (GI): inactive
[4]
  pIC50: 4.31
A549
  pIC50: 5.11
[5]
  pIC50: < 4.30
HMEC-1 [15]
  growth inhibition (GI): Dose-dependent effect
[16]
  inhibition: Active
[17]
  inhibition: Active
[18]
  inhibition of growth at 20 µM: 68%
HMEC-1 [19]
  inhibition: Dose-dependent effect
[20]
  inhibition: Dose-dependent effect
[6]
  inhibition: 99.8%
HMEC-1 [21]
  inhibition: Dose-dependent effect
[7]
  pIC50: < 4.00
[22]
  inhibition at 10 µM: 70%
[8]
  solubility at 24 h: 264 µM (≈ 116 µg/mL)
[9]
  pIC50: < 4.30
MDA-MB-231
  pIC50: 5.07
HL-60
  pIC50: 5.68
DNA [11]
  Activity: inactive
[23]
  inhibition: Active
[24]
  inhibition at 5 µM: 55%
[25]
  inhibition of growth at 40 µM: 99%

## CCCCCCCCCCCCN1C(=O)c2cccc3c(NCCNCCN(C)C)ccc(c23)C1=O
DNA [1]
  Activity: inactive
[2]
  pIC50: 4.54
[3]
  pIC50: < 4.30
[4]
  pIC50: 4.56
A549
  pIC50: 4.72
[5]
  pIC50: < 4.30
[6]
  inhibition: 96.6%
[7]
  pIC50: 4.58
[8]
  solubility at 24 h: 63 µM (≈ 31.2 µg/mL)
[9]
  pIC50: < 4.30
MDA-MB-231
  pIC50: 5.18
HL-60
  pIC50: 5.74

## CCCCCCN1C(=O)c2cccc3c(NCCNCCN(C)C)ccc(c23)C1=O
DNA [1]
  Activity: inactive
[2]
  pIC50: < 4.00
[3]
  pIC50: 4.34
[4]
  pIC50: < 4.00
A549
  pIC50: 5.01
[5]
  pIC50: < 4.30
[6]
  inhibition: 94.3%
[7]
  pIC50: < 4.00
[8]
  solubility at 24 h: 430 µM (≈ 177 µg/mL)
[9]
  pIC50: < 4.00
MDA-MB-231
  pIC50: 5.21
HL-60
  pIC50: 5.82

## CCCCCCCCCCCCCCCCN1C(=O)c2cccc3c(NCCNCCN(C)C)ccc(c23)C1=O
DNA [1]
  Activity: inactive
[2]
  pIC50: < 4.00
[3]
  pIC50: < 4.30
[4]
  pIC50: < 4.00
A549
  pIC50: 4.50
[5]
  pIC50: < 4.30
[6]
  inhibition: 97.3%
[7]
  pIC50: < 4.30
[8]
  solubility at 24 h: 16 µM (≈ 8.81 µg/mL)
[9]
  pIC50: < 4.30
MDA-MB-231
  pIC50: 4.75
HL-60
  pIC50: 4.61
DNA [11]
  Activity: inactive

## CN(C)CCNCCNc1ccc2c3c(cccc13)C(=O)N(C)C2=O
DNA [1]
  Activity: inactive
[2]
  pIC50: < 4.00
DNA [10]
  Kb: 1.3 ×10⁵ /M
[3]
  pIC50: < 4.30
[4]
  pIC50: < 4.00
A549
  pIC50: 4.61
[5]
  pIC50: 4.87
[6]
  inhibition: 97.1%
[7]
  pIC50: < 4.00
[8]
  solubility at 24 h: 78400 µM (≈ 26700 µg/mL)
[9]
  pIC50: < 4.00
MDA-MB-231
  pIC50: 5.10
HL-60
  pIC50: 5.11
DNA [11]
  Activity: inactive
